Activity calls are given as the source filed them. No cut-off for these calls is given here.

The subject of one data set is SK-HEP1. As to the kind of experiment: Cytotoxicity against human SK-HEP1 cells assessed as inhibition of cell growth at 4 uM incubated for 72 hrs by SiR-DNA/CellTox Green Dye based fluorescence analysis. Format: toxicity. Particulars: sk-hep1, 72 h. In outline:
(§1)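 Single-agent control at 4 µM, no anticancer drug. 500 cells/well with SiR-DNA and CellTox Green; imaged at addition and 72 h. Live count = total nuclei minus dead cells, expressed as percent growth. Three technical replicates.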

The subject of a further data set is HT-29. In words: Coadjutant activity against multidrug resistance in human HT-29 cells assessed as potentiation of cisplatin-induced cell growth inhibition at 0.25 to 4 uM incubated for 72 hrs in presence of 0.25 uM cisplatin by SiR-DNA/CellTox Green Dye based fluorescence analysis. The format is functional. The settings on record: dose 0.25-4 µM. In outline:
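Cisplatin co-treatment, 72 h imaging growth assay (SiR-DNA nuclei minus CellTox Green dead cells, 500 cells/well, phenol-red-free medium). Combinations: inhibitor fixed with cisplatin 0.1–100 µM, or cisplatin fixed at 0.25 µM with inhibitor 0.25–4 µM. Three technical replicates, mean ± SD; two-tailed t-test.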

The test system of a further data set is HuP-T3. As to the kind of experiment: Cytotoxicity against human Hup-T3 cells assessed as inhibition of cell growth at 4 uM incubated for 72 hrs by SiR-DNA/CellTox Green Dye based fluorescence analysis. The settings on record: hup-t3, 72 h. The format is toxicity. In a few lines:
as §1

For `O=C(Nc1ccccc1)c1ccccc1OCc1nc2cc3cccnc3cc2nc1COc1ccccc1C(=O)Nc1ccccc1`, the Activity result in the data set on SK-HEP1 and in the data set on HuP-T3 was “Non-Toxic” in each case. Moreover, the outcome with HT-29 was inactive.

Source of the values: ChEMBL document CHEMBL5608187, “Discovery of pyridoquinoxaline-based new P-gp inhibitors as coadjutant against Multi Drug Resistance in cancer” (Eur J Med Chem, 2024).
